Converted amounts (≈) assume the structure as drawn.

Assay [1] concerns KB. The experiment in a line: Cytotoxicity against human KB cells after 3 days by SRB assay. The following applies: 72 h. The class given is functional, cell-based. A digest of the protocol: (§1)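 Stock cultures were kept in RPMI-1640 with 25 mM HEPES, 0.25% sodium bicarbonate, 10% FBS and 100 µg/mL kanamycin. Freshly trypsinized cells were seeded at 1500-7500 per well with compounds diluted from DMSO stock and cultured 3 days. Cells were fixed with cold 50% TCA, stained with 0.4% SRB, and the solubilized dye was read at 562 nm. IC50 was the concentration giving a 50% absorbance reduction versus untreated cells.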
Background: The SRB assay estimates cell density from bound dye.

The nature of assay [2]: Cytotoxicity against human KBVIN cells after 3 days by SRB assay. The class given is functional, cell-based. The following applies: 72 h. A digest of the protocol: as §1
In another assay the test system is A549. The assay is described as follows: Cytotoxicity against human A549 cells after 3 days by SRB assay. The following applies: A549, 72 h. The class given is functional, cell-based. A digest of the protocol:
as §1

Another assay relates to 1A9. The experiment in a line: Cytotoxicity against human 1A9 cells after 3 days by SRB assay. Type of assay: functional, cell-based. The following applies: 1A9, 72 h. A digest of the protocol: as §1
A further assay concerns HCT-8. The experiment in a line: Cytotoxicity against human HCT8 cells after 3 days by SRB assay. Type of assay: functional, cell-based. The following applies: HCT-8, 72 h. A digest of the protocol:
as §1

Another assay concerns MCF7. The experiment in a line: Cytotoxicity against human MCF7 cells after 3 days by SRB assay. Type of assay: functional, cell-based. The following applies: MCF7, 72 h. A digest of the protocol:
as §1

Another assay concerns PC-3. The assay is described as follows: Cytotoxicity against human PC3 cells after 3 days by SRB assay. The class given is functional, cell-based. The following applies: PC-3, 72 h. A digest of the protocol: as §1
A short description of assay [3]: Cytotoxicity against human U87MG cells after 3 days by SRB assay. Type of assay: functional, cell-based, U-87MG ATCC. The following applies: U-87 MG, 72 h. A digest of the protocol: as §1
Another assay relates to SK-MEL-2. The assay is described as follows: Cytotoxicity against human SK-MEL-2 cells after 3 days by SRB assay. The class given is functional, cell-based. The following applies: SK-MEL-2, 72 h. A digest of the protocol: as §1
The test system of assay [4] is KB. The assay is described as follows: Cytotoxicity against human KB cells at 10 ug/ml after 3 days by SRB assay. Type of assay: functional. The following applies: 72 h.

For `CC(C)=CCc1c2c(c(O)c3c1O[C@H](c1ccccc1O)[C@@H](O)C3=O)C=CC(C)(C)O2`, the IC50 in the assay with KB [1] was 16.5 µg/mL (≈ 39.1 µM); in assay [2], 13.3 µg/mL (≈ 31.5 µM); with A549, 13.5 µg/mL (≈ 32 µM); in the assay with 1A9, 15 µg/mL (≈ 35.5 µM); in the assay on HCT-8, 12.1 µg/mL (≈ 28.6 µM); in the assay with MCF7, 12.8 µg/mL (≈ 30.3 µM). The results for the 50% inhibitory concentration (IC50) (with PC-3; in assay [3]; with SK-MEL-2) were 15.4 µg/mL (≈ 36.5 µM), 14.8 µg/mL (≈ 35 µM) and 14.8 µg/mL (≈ 35 µM), respectively.

On to `CO[C@H]1C(=O)c2c(O)c3c(c(CC=C(C)C)c2O[C@@H]1c1ccccc1O)OC(C)(C)C=C3`, for which the IC50 with KB [1] worked out at 6.5 µg/mL (≈ 14.9 µM); in assay [2] it was 7 µg/mL (≈ 16 µM); with A549, 7.6 µg/mL (≈ 17.4 µM); with 1A9, 7.8 µg/mL (≈ 17.9 µM); in the assay on HCT-8 it was 7.2 µg/mL (≈ 16.5 µM); in the assay with MCF7, 7 µg/mL (≈ 16 µM). Besides, the IC50 in the assay on PC-3 was 8.4 µg/mL (≈ 19.2 µM); in assay [3] it was 8.6 µg/mL (≈ 19.7 µM); with SK-MEL-2, 7.8 µg/mL (≈ 17.9 µM).

On to `CO[C@H]1C(=O)c2c(cc3c(c2O)C=CC(C)(C)O3)O[C@@H]1c1ccccc1O` [BUCERACIDIN A], for which the concentration for half-maximal inhibition (IC50) in the assay on KB [1] is greater than 10 µg/mL; in assay [2], 15 µg/mL (≈ 40.7 µM); in the assay on A549, 14.1 µg/mL (≈ 38.3 µM); with 1A9 it was 14.9 µg/mL (≈ 40.4 µM); in the assay on HCT-8, 15.5 µg/mL (≈ 42.1 µM); in the assay with MCF7, 13.6 µg/mL (≈ 36.9 µM). In addition, the IC50 with PC-3 came to 16.3 µg/mL (≈ 44.2 µM); in [3], 16.1 µg/mL (≈ 43.7 µM); in the assay with SK-MEL-2, 15.6 µg/mL (≈ 42.3 µM). In the assay on KB [4], this molecule returned an inhibition at 10 µg/mL of 31%.

Turning to `CC1(C)C=Cc2c(cc3c(c2O)C(=O)C[C@@H](c2ccccc2O)O3)O1` [BUCERACIDIN B], the IC50 in the assay with KB [1] was 9.5 µg/mL (≈ 28.1 µM); in assay [2] it was 9.5 µg/mL (≈ 28.1 µM); in the assay with A549 it was 9.9 µg/mL (≈ 29.3 µM); in the assay with 1A9, 11.5 µg/mL (≈ 34 µM); in the assay on HCT-8 it was 12.8 µg/mL (≈ 37.8 µM); with MCF7 it was 9.3 µg/mL (≈ 27.5 µM). In addition, the IC50 amounted to 13 µg/mL (≈ 38.4 µM) in the assay on PC-3, 14.2 µg/mL (≈ 42 µM) in [3] and 14 µg/mL (≈ 41.4 µM) in the assay on SK-MEL-2.

Consider `CC(C)=CCc1c2c(c(O)c3c1O[C@H](c1ccccc1O)CC3=O)C=CC(C)(C)O2` [MINIMIFLORIN], for which the half-maximal inhibitory concentration (IC50) in the assay with KB [1] turned out to be 7.3 µg/mL (≈ 18 µM); in assay [2] it was 7.7 µg/mL (≈ 18.9 µM); in the assay on A549, 8 µg/mL (≈ 19.7 µM); in the assay with 1A9 it was 7.6 µg/mL (≈ 18.7 µM); in the assay on HCT-8 it was 7.2 µg/mL (≈ 17.7 µM); in the assay with MCF7, 7.5 µg/mL (≈ 18.5 µM). Further, the 50% inhibitory concentration (IC50) in the assay with PC-3 turned out to be 9.8 µg/mL (≈ 24.1 µM); in assay [3] it was 11 µg/mL (≈ 27.1 µM); in the assay on SK-MEL-2, 9 µg/mL (≈ 22.1 µM).

Regarding `CC(C)=CCc1c2c(c(O)c3c1O[C@H](c1ccccc1)[C@@H](O)C3=O)C=CC(C)(C)O2` [MUNDULINOL], the IC50 in the assay with KB [1] is 8.5 µg/mL (≈ 20.9 µM); in [2], 7.5 µg/mL (≈ 18.5 µM); with A549, 7.5 µg/mL (≈ 18.5 µM); in the assay on 1A9, 8.2 µg/mL (≈ 20.2 µM); with HCT-8, 7 µg/mL (≈ 17.2 µM); in the assay with MCF7, 7.5 µg/mL (≈ 18.5 µM). Also, the IC50 was determined as 9.3 µg/mL (≈ 22.9 µM) with PC-3, 13 µg/mL (≈ 32 µM) in assay [3] and 8.5 µg/mL (≈ 20.9 µM) with SK-MEL-2.

In general, IC50 refers to the concentration that gives 50% inhibition. Read a low IC50 as higher potency. The inhibition is the share of the control response that was lost under treatment. A higher inhibition goes with strong suppression.

The values are drawn from ChEMBL document CHEMBL1159337, “Antitumor agents. 221.1 buceracidins A and B, two new flavanones from Bucida buceras” (J Nat Prod, 2003).
